Results taken from ChEMBL document CHEMBL4043285 (J Med Chem, 2018).

Tests used:
[1] = target: T1, Receptor-interacting serine/threonine-protein kinase 1 (Mus musculus) (UniProt Q60855); assay: Inhibition of RIPK1 in mouse L929sA cells transfected with human Fas assessed as inhibition in TNF-induced necroptosis at 3 uM pretreated for 0.5 hrs followed by TNF and zVAD.fmk addition measured after 3 hrs by Hoechst 33342/propidium iodide staining-based assay relative to control; format: cell-based
T1 sequence (whole entry): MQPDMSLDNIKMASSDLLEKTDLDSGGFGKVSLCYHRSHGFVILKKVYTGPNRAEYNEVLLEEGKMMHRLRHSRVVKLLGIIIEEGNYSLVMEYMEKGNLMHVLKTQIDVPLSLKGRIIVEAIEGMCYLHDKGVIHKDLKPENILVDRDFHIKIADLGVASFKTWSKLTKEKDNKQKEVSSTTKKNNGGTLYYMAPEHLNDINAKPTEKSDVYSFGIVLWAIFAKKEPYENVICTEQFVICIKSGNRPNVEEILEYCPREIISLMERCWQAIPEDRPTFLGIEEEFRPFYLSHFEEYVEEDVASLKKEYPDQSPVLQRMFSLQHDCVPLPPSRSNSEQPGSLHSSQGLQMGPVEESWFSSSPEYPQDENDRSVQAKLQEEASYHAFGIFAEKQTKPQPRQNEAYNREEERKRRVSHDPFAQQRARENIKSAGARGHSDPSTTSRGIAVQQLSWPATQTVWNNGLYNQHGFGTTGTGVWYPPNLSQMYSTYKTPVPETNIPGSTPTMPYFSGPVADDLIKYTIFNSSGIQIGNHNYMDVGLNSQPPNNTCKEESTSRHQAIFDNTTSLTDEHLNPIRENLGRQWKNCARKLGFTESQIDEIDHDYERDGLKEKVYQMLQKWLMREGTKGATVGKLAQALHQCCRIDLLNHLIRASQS

[2] = Inhibition of Aurk mouse L929sA cells transfected with human Fas assessed as increase in nuclear area after 24 hrs in presence of TNF by Hoechst 33342 staining-based microscopic assay
Procedure, shortened: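 L929sAhFAS cells treated with compound; mean nuclear area is measured and fitted as a sigmoidal dose–response curve.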

Aurk (Aurora kinase) [3] = assay: Inhibition of Aurk in mouse L929sA cells transfected with human Fas assessed as increase in nuclear area at 3 uM after 24 hrs in presence of TNF by Hoechst 33342 staining-based microscopic assay relative to control; format: cell-based
Aurk (Aurora kinase) [4] = assay: Inhibition of Aurk in mouse L929sA cells transfected with human Fas assessed as reduction in cell growth at 3 uM after 24 hrs in presence of TNF by Hoechst 33342 staining-based microscopic assay relative to control
[5] = Inhibition of Aurk mouse L929sA cells transfected with human Fas assessed as reduction in cell growth after 24 hrs in presence of TNF by Hoechst 33342 staining-based microscopic assay
Procedure, shortened: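 L929sAhFAS cells exposed to compound; total cell number is counted after 24 h. IC50 is fitted from a dose–response curve of cell growth.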

[6] = target: T1, Receptor-interacting serine/threonine-protein kinase 1 (Mus musculus); assay: Inhibition of RIPK1 in mouse L929sA cells transfected with human Fas assessed as inhibition in TNF-induced necroptosis at 3 uM pretreated for 24 hrs followed by TNF and zVAD.fmk addition measured after 3 hrs by Hoechst 33342/propidium iodide staining-based assay relative to control; format: cell-based

| SMILES | inhibition [1] | IC50 [2] | inhibition at 24 h, 3 µM (Aurk (Aurora kinase) [3]) | inhibition at 24 h, 3 µM (Aurk (Aurora kinase) [4]) | IC50 [5] | inhibition [6] |
| --- | --- | --- | --- | --- | --- | --- |
| CCN1CCN(c2cc(Nc3n[nH]c(C)c3C)nc(Sc3ccc(NC(=O)C4CC4)cc3)n2)CC1 | < 50% | > 3000 nM | < 50% | < 50% | > 3000 nM | < 50% |
| Cc1[nH]nc(Nc2nc(Nc3ccc(NC(=O)C4CC4)cc3)nc(N3CCCCC3)n2)c1C | < 50% | > 3000 nM | < 50% | < 50% | > 3000 nM | < 50% |
| Cc1cc(Nc2cc(N3CCOCC3)nc(Sc3ccc(NC(=O)C4CC4)cc3)n2)n[nH]1 |  | 1040 nM |  |  | 1000 nM |  |
| Cc1cc(Nc2nc(Nc3ccc(NC(=O)C4CCCCC4)cc3)nc(N3CCCCC3)n2)n[nH]1 | < 50% | > 3000 nM | < 50% | < 50% | > 3000 nM | < 50% |
| Cc1[nH]nc(Nc2cc(N3CCCCC3)nc(Sc3ccc(NC(=O)C4CCCCC4)cc3)n2)c1C | < 50% | > 3000 nM | < 50% | < 50% | > 3000 nM | < 50% |
| Cc1cc(Nc2cc(N3CCOCC3)nc(Nc3ccc(NC(=O)C4CCCCC4)cc3)n2)n[nH]1 |  | > 3000 nM | < 50% |  | 2250 nM |  |
| Cc1cc(Nc2nc(Sc3ccc(NC(=O)C4CC4)cc3)nc(N3CCOCC3)n2)n[nH]1 |  | > 3000 nM | < 50% | < 50% | > 3000 nM |  |
| Cc1cc(Nc2nc(Nc3ccc(NC(=O)C4CC4)cc3)nc(N3CCCCC3)n2)n[nH]1 | < 50% | > 3000 nM | < 50% | < 50% | > 3000 nM | < 50% |
| Cc1cc(Nc2nc(Nc3ccc(NC(=O)C4CCCCC4)cc3)nc(N3CCOCC3)n2)n[nH]1 | < 50% | > 3000 nM | < 50% |  | 2300 nM | < 50% |
| Cc1cc(Nc2cc(N3CCN(C)CC3)nc(Sc3ccc(NC(=O)C4CCCCC4)cc3)n2)n[nH]1 | < 50% | > 3000 nM | < 50% |  | < 600 nM | < 50% |
| Cc1[nH]nc(Nc2nc(Nc3ccc(NC(=O)C4CCCCC4)cc3)nc(N3CCOCC3)n2)c1C | < 50% | > 3000 nM | < 50% | < 50% | > 3000 nM | < 50% |
| Cc1[nH]nc(Nc2nc(Nc3ccc(NC(=O)C4CC4)cc3)nc(N3CCN(C)CC3)n2)c1C | < 50% | > 3000 nM | < 50% | < 50% | > 3000 nM | < 50% |
| Cc1cc(Nc2nc(Sc3ccc(NC(=O)C4CCCCC4)cc3)nc(N3CCCCC3)n2)n[nH]1 | < 50% | > 3000 nM | < 50% | < 50% | > 3000 nM | < 50% |
| Cc1[nH]nc(Nc2nc(Sc3ccc(NC(=O)C4CC4)cc3)nc(N3CCOCC3)n2)c1C | < 50% | > 3000 nM | < 50% | < 50% | > 3000 nM | < 50% |
| Cc1[nH]nc(Nc2cc(N3CCN(C)CC3)nc(Nc3ccc(NC(=O)C4CCCCC4)cc3)n2)c1C | < 50% | > 3000 nM | < 50% | < 50% | > 3000 nM | < 50% |
| Cc1cc(Nc2cc(N3CCN(C)CC3)nc(Nc3ccc(NC(=O)C4CCCCC4)cc3)n2)n[nH]1 |  | > 3000 nM | < 50% | < 50% | > 3000 nM |  |
| Cc1[nH]nc(Nc2cc(N3CCN(C)CC3)nc(Nc3ccc(NC(=O)C4CC4)cc3)n2)c1C | < 50% | > 3000 nM | < 50% | < 50% | > 3000 nM | < 50% |
| Cc1cc(Nc2cc(N3CCCCC3)nc(Sc3ccc(NC(=O)C4CC4)cc3)n2)n[nH]1 |  | 1000 nM |  |  | 1320 nM |  |

| SMILES | inhibition [1] | IC50 [2] | inhibition at 24 h, 3 µM (Aurk (Aurora kinase) [3]) | inhibition at 24 h, 3 µM (Aurk (Aurora kinase) [4]) | IC50 [5] | inhibition [6] |
| --- | --- | --- | --- | --- | --- | --- |
| Cc1cc(Nc2nc(Nc3ccc(NC(=O)C4CC4)cc3)nc(N3CCN(C)CC3)n2)n[nH]1 | < 50% | > 3000 nM | < 50% | < 50% | > 3000 nM | < 50% |
| Cc1[nH]nc(Nc2nc(Nc3ccc(NC(=O)C4CCCCC4)cc3)nc(N3CCN(C)CC3)n2)c1C | < 50% | > 3000 nM | < 50% | < 50% | > 3000 nM | < 50% |
| Cc1[nH]nc(Nc2nc(Nc3ccc(NC(=O)C4CCCCC4)cc3)nc(N3CCCCC3)n2)c1C | < 50% | > 3000 nM | < 50% | < 50% | > 3000 nM | < 50% |
| Cc1[nH]nc(Nc2cc(N3CCOCC3)nc(Nc3ccc(NC(=O)C4CC4)cc3)n2)c1C | < 50% | > 3000 nM | < 50% | < 50% | > 3000 nM | < 50% |
| Cc1[nH]nc(Nc2nc(Sc3ccc(NC(=O)C4CC4)cc3)nc(N3CCCCC3)n2)c1C | < 50% | > 3000 nM | < 50% | < 50% | > 3000 nM | < 50% |
| Cc1[nH]nc(Nc2nc(Sc3ccc(NC(=O)C4CCCCC4)cc3)nc(N3CCOCC3)n2)c1C | < 50% | > 3000 nM | < 50% | < 50% | > 3000 nM | < 50% |
| Cc1[nH]nc(Nc2nc(Sc3ccc(NC(=O)C4CC4)cc3)nc(N3CCN(C)CC3)n2)c1C | < 50% | > 3000 nM | < 50% | < 50% | > 3000 nM | < 50% |
| Cc1[nH]nc(Nc2nc(Nc3ccc(NC(=O)C4CC4)cc3)nc(N3CCOCC3)n2)c1C | < 50% | > 3000 nM | < 50% | < 50% | > 3000 nM | < 50% |
| Cc1cc(Nc2nc(Nc3ccc(NC(=O)C4CC4)cc3)nc(N3CCOCC3)n2)n[nH]1 |  | > 3000 nM | < 50% | < 50% | > 3000 nM |  |
| Cc1cc(Nc2cc(N3CCCCC3)nc(Nc3ccc(NC(=O)C4CCCCC4)cc3)n2)n[nH]1 | < 50% | > 3000 nM | < 50% | < 50% | > 3000 nM |  |
| Cc1cc(Nc2nc(Sc3ccc(NC(=O)C4CC4)cc3)nc(N3CCCCC3)n2)n[nH]1 | < 50% | > 3000 nM | < 50% | < 50% | > 3000 nM | < 50% |
| Cc1[nH]nc(Nc2nc(Sc3ccc(NC(=O)C4CCCCC4)cc3)nc(N3CCCCC3)n2)c1C | < 50% | > 3000 nM | < 50% | < 50% | > 3000 nM | < 50% |
| Cc1[nH]nc(Nc2cc(N3CCOCC3)nc(Nc3ccc(NC(=O)C4CCCCC4)cc3)n2)c1C | < 50% | > 3000 nM | < 50% | < 50% | > 3000 nM | < 50% |
| Cc1cc(Nc2cc(N3CCOCC3)nc(Sc3ccc(NC(=O)C4CCCCC4)cc3)n2)n[nH]1 |  | < 600 nM |  |  | 214 nM |  |
| Cc1cc(Nc2nc(Sc3ccc(NC(=O)C4CCCCC4)cc3)nc(N3CCOCC3)n2)n[nH]1 | < 50% | > 3000 nM | < 50% |  | 2170 nM |  |
| Cc1cc(Nc2nc(Sc3ccc(NC(=O)C4CC4)cc3)nc(N3CCN(C)CC3)n2)n[nH]1 | < 50% | 800 nM |  |  | 440 nM |  |
| Cc1cc(Nc2cc(N3CCCCC3)nc(Sc3ccc(NC(=O)C4CCCCC4)cc3)n2)n[nH]1 |  | > 3000 nM | < 50% |  | 813 nM |  |
